High-throughput results (PubChem BioAssay)
Hits are enriched below; roughly 1.1% of the tested compounds scored in any of these assays.
Diaph act CS: activates diaphorase or chemically reduces, flagging diaphorase assay artifacts. Diaphorase/resazurin coupled assay, resorufin fluorescence, 16 min; hits give high values; 1 = vehicle wells, 0 = NADH-free wells. hit rate 0.005% among 190,000. activation factor at 20 µM;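 active = diaphorase activity raised at least twofold by the compound at 20 µM; inactive = activation factor below 2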
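Measured by – red resorufin fluorescence at 544/590 nm excitation/emission · Test system – Clostridium kluyveri diaphorase, purified enzyme · Incubation – reaction time 16 min, room temperature · Buffer or medium – 50 mM HEPES pH 7.4 with 4.542 mM MgCl2, 0.005% Tween 20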
G6PDH CS: inhibits Leuconostoc G6PDH, flagging false hits in G6PDH-based assays. Purified L. mesenteroides G6PDH, diaphorase/resazurin coupled fluorescence, 45 min. inhibition, % at 5 µM. hit rate 0.12% among 200,000. AID 1020; in the data active = inhibition above about 50%
Diaphorase inh: diaphorase inhibition or chemical oxidation counter-screen. inhibition, % at 20 µM. AID 1217. hit rate 0.69% among 190,000. diaphorase resazurin-to-resorufin fluorescence, NADH, 16 min; bacterial (C. kluyveri) enzyme, not human;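 active = primary screen inhibition at 20 µM above a set limit, cut at about 50% in these data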;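 note: plate controls were DMSO with full reaction for no effect and wells lacking NADH for full effect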
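Test system: diaphorase enzyme from Clostridium kluyveri; amount: diaphorase at 0.14 U/mL in enzyme working solution; detection: fluorescence of resorufin formed from resazurin, Ex 544/Em 590 nm; times: reaction incubation of 16 min at room temperature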
PMI activator: phosphomannose isomerase (human) activation | P34949 | purified human PMI, coupled resazurin fluorescence, 20 min; hits give high values; 1 = vehicle control, 0 substrate-free wells | AID 1214 | hit rate 0.005% among 190,000 | activation factor at 20 µM;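 active = activation factor of 2 or more at 20 µM, relative to plate controls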
Target sequence (P34949 whole entry, looked up): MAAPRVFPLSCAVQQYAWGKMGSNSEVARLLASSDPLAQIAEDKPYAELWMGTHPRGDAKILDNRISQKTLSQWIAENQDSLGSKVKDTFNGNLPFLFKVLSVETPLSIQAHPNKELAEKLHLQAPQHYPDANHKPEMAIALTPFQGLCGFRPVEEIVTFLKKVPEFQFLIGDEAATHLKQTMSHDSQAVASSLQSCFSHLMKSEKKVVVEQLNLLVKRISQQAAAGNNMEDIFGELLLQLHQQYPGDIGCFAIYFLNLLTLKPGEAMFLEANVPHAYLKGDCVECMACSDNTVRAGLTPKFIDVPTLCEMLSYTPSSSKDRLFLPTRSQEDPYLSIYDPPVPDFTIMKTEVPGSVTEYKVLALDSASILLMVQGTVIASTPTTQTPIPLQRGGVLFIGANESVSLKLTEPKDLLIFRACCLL
PMI act hi M6P: increases human PMI activity with near-saturating mannose 6-phosphate. P34949. hit rate 0.34% among 190,000. coupled PMI enzyme assay, resazurin fluorescence, 20 min; hits give high values; 1 = untreated enzyme, 0 = substrate-free blank. activation factor at 20 µM;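 active = activation factor of 2 or more at 20 µM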
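Test system – human PMI in coupled enzyme assay · Timing – 20 min incubation at room temperature · Detection – Diaphorase-driven resazurin-to-resorufin fluorescence, excitation 544, emission 590 nm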
* = called active by the depositor.

SMILES	Diaph act CS	G6PDH CS	Diaphorase inh	PMI activator	PMI act hi M6P
O=C(O)CCNc1cc2ccccc2cc1C(=O)O	0.4	40.3	64.7*	0.4	0.3
CN=c1scc(-c2ccco2)n1/N=C/c1ccc(O)c(O)c1	0.5	23.9	50.8*	0.5	0.9
COC(=O)C1=C(C)N(C)C(=O)NC1c1cc2c(cc1[N+](=O)[O-])OCO2 (stereo not drawn)	0.4	10.0	59.0*	0.6	0.6
COC(=O)C1=C(C)N(CCCC(=O)O)C(=O)NC1c1cc2c(cc1[N+](=O)[O-])OCO2 (stereo not drawn)	0.6	16.6	38.2	0.9	0.8
O=C(COC(=O)c1ccc(CNS(=O)(=O)c2ccc(F)c(Cl)c2)cc1)NCC1CCCCC1	0.9	-8.9	6.9	1	1
CC(=O)CSc1nc2cc3c(cc2cc1C#N)OCCO3	0.9	6.1	13.0	1.5	2*
Brc1c(NC2=NCCN2)ccc2nccnc12	0.4	25.9	59.0*	0.5	0.4
COc1cc(C2c3c([nH]c(=O)[nH]c3=O)Nc3ccc4ccccc4c32)cc(OC)c1OC (stereo not drawn)	0.5	7.1	53.3*	0.9	0.6
O=C(CCN1C(=O)C2C3C=CC(C4CC34)C2C1=O)Oc1cccc2cccnc12 (stereo not drawn)	0.8	52.8*	24.1	0.8	0.7
O=C(O[C@@H]1Cc2c(O)cc(O)cc2O[C@@H]1c1cc(O)c(O)c(O)c1)c1cc(O)c(O)c(O)c1	0.3	5.4	74.1*	0.3	0.7
CCC(CC)C(=O)NCCc1cc2ccc(C)cc2[nH]c1=O	0.9	-10.4	13.0	0.8	0.9
CCCCN1CN(S(=O)(=O)c2cccs2)c2nc3ccccc3nc21	1	-13.4	4.6	1.6	2.2*
Cc1c(C(=O)O)oc2c1/C(=N\O)CC(C)(C)C2	1	1.3	-4.1	1.2	1.1
CCN(Cc1ccncc1)Cc1c(O)ccc2ccccc12	0.4	28.0	64.3*	0.5	0.3
c1coc(C2Nc3cccc4cccc(c34)N2)c1	0.3	21.3	69.9*	0.9	1.3
O=CNC(Cc1ccccc1)C(=O)O (stereo not drawn)	0.9	2.8	9.2	1	1
O=c1c2ccccc2sn1-c1ccccc1	0.9	-2.4	9.4	0.1	0.4
CC(=O)c1ccc(NC(=S)N2C(C)CCCC2C)cc1 (stereo not drawn)	0.9	3.4	8.4	1	1.1
Cc1nonc1OCCCNc1ccc([N+](=O)[O-])cc1Cl	0.8	3.0	17.9	1.1	0.9
CCOC(=O)c1ccc(NC(=O)N2CCN(Cc3ccccc3)CC2)cc1	1	19.4	3.8	0.9	0.9
COCc1cc(C)nc(SCC(=O)N2CCC(C)CC2)c1C#N	0.9	-6.6	5.8	1	1.1
Cn1cc2ccc(N)cc2n1	0.3	53.7*	70.1*	0.3	0.2
C/C(=N\N=C\c1ccc(N(C)C)cc1)c1cccc([N+](=O)[O-])c1	0.9	-18.4	12.4	1.6	2.3*
Oc1c(Cl)cc(Cl)cc1C1=NNC(c2ccc(Cl)cc2)C1 (stereo not drawn)	1	2.0	-0.8	1.8	2.6*
CN(C)C(=S)Nc1ccc2ccccc2c1	1	13.2	-2.8	0.9	1
SMILES	Diaph act CS	G6PDH CS	Diaphorase inh	PMI activator	PMI act hi M6P
Cc1cc(C)c2nc(NC(=O)[C@@H](NC(=O)c3cccc(S(=O)(=O)N4CCOCC4)c3)C(C)C)sc2c1	0.9	-0.9	12.6	1.1	1
Fc1ccccc1/C=C1\CCCC2=C1NC(=S)NC2c1ccccc1F (stereo not drawn)	0.9	-3.5	8.0	1.7	2.2*
Cc1oc2c(c1C(=O)NCc1cccnc1)C(=O)c1ccccc1C2=O	1	59.1*	-0.5	1.7	1
CC(/C=C\C=C\c1ccccc1)=N\NC(=O)c1cncc(Br)c1	0.9	3.9	10.6	1.6	1.9
CC(C)N(CC#CCC1(O)c2ccccc2-c2ccccc21)CCO	0.4	16.6	59.8*	0.6	0.7
COc1cc(C(=O)ON=C2C(C)=CC(=O)C=C2C)cc(OC)c1OC	0.2	2.2	75.9*	0.4	0.3
Cc1cccc(NC(=O)c2cccc(Cn3cc(Br)c([N+](=O)[O-])n3)c2)c1C	0.9	4.2	7.2	0.9	0.9
Nc1nc2c(s1)COc1ccccc1-2	0.9	12.2	9.4	0.9	0.9
N#Cc1cc2cc3c(cc2nc1SCC(=O)OC1CCCCC1)OCO3	0.9	4.6	7.1	1	0.9
CCc1cc[n+](C2=C([O-])c3ccccc3C(=O)/C2=N\S(=O)(=O)c2cccs2)cc1	0.8	50.8*	20.7	1.1	0.6
FC(F)(F)c1ccc(C2Nc3cccc4cccc(c34)N2)cc1	0.9	6.2	14.4	1.3	0.8
O=C(COc1ccccc1C(=O)N/N=C\c1ccc(O)c(O)c1)N/N=C/c1ccc(O)c(O)c1	0.3	0.7	69.8*	0.4	0.8
COc1ccc(C2(C(=O)N3CCCC3)CCOCC2)cc1OC	0.9	-7.7	10.8	0.8	0.9
CCN(CC#CCC(O)(c1ccccc1)C1CCCC1)C(C)C (stereo not drawn)	0.9	7.8	9.1	0.9	1
S=c1[nH]c(-c2ccccc2)cn1/N=C/c1ccccc1Br	0.5	-5.5	46.1	0.9	1
O=C1CC(=C2c3ccccc3-c3ccccc32)C(=O)N1CCCCN1CCN(c2ccccc2)CC1	1	-0.3	-2.8	1.5	2.1*
Cn1cc2cc(NC(N)=S)ccc2n1	0.8	-8.0	22.1	1	0.7
Cc1cc(C#N)c(C)c(SCc2[nH]nc3c2C(c2ccccc2)C(C#N)=C(N)O3)n1 (stereo not drawn)	0.5	1.3	54.2*	0.9	0.7
Cc1ccc(S(=O)(=O)N/N=C\c2cc([N+](=O)[O-])ccc2Cl)cc1	1	-7.5	4.5	1.5	2*
CCOP(=O)(OCC)c1nc(-c2cccc3ccccc23)oc1NCc1ccc(OC)cc1	0.8	3.4	21.2	1	1
c1cnc2c(c1)ccc1cccnc12	1.1	52.7*	-6.2	0.8	1.1
CC(=O)Oc1ccc2c(=O)c(Oc3ccccc3)c(C)oc2c1OC(C)=O	0.3	22.1	65.4*	0.3	0.7
CC(C)N(CC#CCC(O)(c1ccccc1)C1CCCC1)CCO (stereo not drawn)	0.4	11.9	60.4*	0.4	1
CCN(CC#CCC1(O)c2ccccc2-c2ccccc21)CCO	0.9	3.3	10.3	0.9	1
CC(C)N1CC=C2C(C#N)=C(N)C(C#N)(C#N)[C@H](c3ccoc3)[C@H]2C1	0.4	14.6	61.8*	0.6	0.4
Oc1ccc(Cl)cc1C1=NNC(c2ccc(Cl)cc2)C1 (stereo not drawn)	0.9	-7.9	10.6	1.2	1.1
CSCc1nc2scc(-c3ccccc3)c2c(=O)[nH]1	1	11.1	0.0	1.3	1.2
